In ChEMBL document CHEMBL3585272, “Syntheses and Antibacterial Activity of N-Acylated Ciprofloxacin Derivatives Based on the Trimethyl Lock” (ACS Med Chem Lett, 2015):
Converted amounts (≈) assume the structure as drawn.

Assays:
Escherichia coli [1] = experiment: Antibacterial activity against Escherichia coli DC0 by broth microdilution method; assay type: functional
In short: (§1)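 Broth microdilution in Mueller-Hinton broth No.2 (MHII) following CLSI guidelines. The MIC (μM) was read by visual end point. Each compound was tested in triplicate.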

Pseudomonas aeruginosa [2] = experiment: Antibacterial activity against wild type Pseudomonas aeruginosa K799 by broth microdilution method; assay type: functional; in short: as §1
Escherichia coli [3] = experiment: Antibacterial activity against Escherichia coli DC2 at 0.1 mM incubated for 24 hrs at 37 degC by agar diffusion assay; assay type: functional; details: DC2, 24 h, read-out: DIZ
In short: (§2)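 Agar well diffusion. 50 μL of a 0.1 mM solution in 1:9 DMSO/MeOH was added to 9 mm wells in Standard I nutrient agar or Mueller Hinton II agar. Plates were incubated at 37 °C for 24 h, or 44 h for M. vaccae, then inhibition zones were read. Unclear zones were scored separately.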

Micrococcus luteus [4] = experiment: Antibacterial activity against Micrococcus luteus ATCC 10240 at 0.1 mM incubated for 24 hrs at 37 degC by agar diffusion assay; assay type: functional; details: ATCC 10240, 24 h, read-out: DIZ; in short: as §2
Pseudomonas aeruginosa [5] = experiment: Antibacterial activity against wild type Pseudomonas aeruginosa K799 at 0.1 mM incubated for 24 hrs at 37 degC by agar diffusion assay; assay type: functional; details: K799, 24 h, read-out: DIZ; in short: as §2
Escherichia coli [6] = experiment: Antibacterial activity against Escherichia coli X580 at 0.1 mM incubated for 24 hrs at 37 degC by agar diffusion assay; assay type: functional; details: X580, 24 h, read-out: DIZ; in short: as §2
Bacillus subtilis [7] = experiment: Antibacterial activity against Bacillus subtilis ATCC 6633 by broth microdilution method; assay type: functional; in short: as §1
Bacillus subtilis [8] = experiment: Antibacterial activity against Bacillus subtilis ATCC 6633 at 0.1 mM incubated for 24 hrs at 37 degC by agar diffusion assay; assay type: functional; details: ATCC 6633, 24 h, read-out: DIZ; in short: as §2
Staphylococcus aureus [9] = experiment: Antibacterial activity against Staphylococcus aureus SG511 at 0.1 mM incubated for 24 hrs at 37 degC by agar diffusion assay; assay type: functional; details: SG511, 24 h, read-out: DIZ; in short: as §2
Mycolicibacterium vaccae [10] = experiment: Antibacterial activity against Mycobacterium vaccae IMET10670 by broth microdilution method; assay type: functional; in short: as §1
Pseudomonas aeruginosa [11] = experiment: Antibacterial activity against Pseudomonas aeruginosa K799/61 by broth microdilution method; assay type: functional; in short: as §1
Staphylococcus aureus [12] = experiment: Antibacterial activity against Staphylococcus aureus SG511 by broth microdilution method; assay type: functional; in short: as §1
Mycolicibacterium vaccae [13] = experiment: Antibacterial activity against Mycobacterium vaccae IMET10670 at 0.1 mM incubated for 44 hrs at 37 degC by agar diffusion assay; assay type: functional; details: IMET10670, 44 h, read-out: DIZ; in short: as §2
Acinetobacter baumannii [14] = experiment: Antibacterial activity against Acinetobacter baumannii ATCC 17961 at 0.1 mM incubated for 24 hrs at 37 degC by agar diffusion assay; assay type: functional; details: ATCC 17961, 24 h, read-out: DIZ; in short: as §2
Escherichia coli [15] = experiment: Antibacterial activity against Escherichia coli DC0 at 0.1 mM incubated for 24 hrs at 37 degC by agar diffusion assay; assay type: functional; details: DC0, 24 h, read-out: DIZ; in short: as §2
Pseudomonas aeruginosa [16] = experiment: Antibacterial activity against Pseudomonas aeruginosa K799/61 at 0.1 mM incubated for 24 hrs at 37 degC by agar diffusion assay; assay type: functional; details: K799/61, 24 h, read-out: DIZ; in short: as §2
Acinetobacter baumannii [17] = experiment: Antibacterial activity against Acinetobacter baumannii ATCC 17961 by broth microdilution method; assay type: functional; in short: as §1
Micrococcus luteus [18] = experiment: Antibacterial activity against Micrococcus luteus ATCC 10240 by broth microdilution method; assay type: functional; in short: as §1
Escherichia coli [19] = experiment: Antibacterial activity against Escherichia coli DC2 by broth microdilution method; assay type: functional; in short: as §1
Pseudomonas aeruginosa [20] = experiment: Antibacterial activity against Pseudomonas aeruginosa K799/61 assessed as unclear inhibition zone or inhibition zone with many colonies at 0.1 mM incubated for 24 hrs at 37 degC by agar diffusion assay; assay type: functional; details: K799/61, 24 h, read-out: DIZ; in short: as §2
Mycolicibacterium vaccae [21] = experiment: Antibacterial activity against Mycobacterium vaccae IMET10670 assessed as unclear inhibition zone or inhibition zone with many colonies at 0.1 mM incubated for 44 hrs at 37 degC by agar diffusion assay; assay type: functional; details: IMET10670, 44 h, read-out: DIZ; in short: as §2
Acinetobacter baumannii [22] = experiment: Antibacterial activity against Acinetobacter baumannii ATCC 17961 assessed as unclear inhibition zone or inhibition zone with many colonies at 0.1 mM incubated for 24 hrs at 37 degC by agar diffusion assay; assay type: functional; details: ATCC 17961, 24 h, read-out: DIZ; in short: as §2
Escherichia coli [23] = experiment: Antibacterial activity against Escherichia coli X580 assessed as unclear inhibition zone or inhibition zone with many colonies at 0.1 mM incubated for 24 hrs at 37 degC by agar diffusion assay; assay type: functional; details: X580, 24 h, read-out: DIZ; in short: as §2
Escherichia coli [24] = experiment: Antibacterial activity against Escherichia coli DC0 assessed as unclear inhibition zone or inhibition zone with many colonies at 0.1 mM incubated for 24 hrs at 37 degC by agar diffusion assay; assay type: functional; details: DC0, 24 h, read-out: DIZ; in short: as §2
[25] = Retention time of the compound in presence of methyl mercaptoacetate in CH3CN/PBS solution at 37 degC incubated for 3 hrs by HPLC method; assay type: physicochemical; details: buffer

Row | Structure (SMILES) | MIC (Escherichia coli [1]) [µM] | MIC (Pseudomonas aeruginosa [2]) [µM] | zone of inhibition at 100 µM (Escherichia coli [3]) [mm] | zone of inhibition at 100 µM (Micrococcus luteus [4]) [mm] | zone of inhibition at 100 µM (Pseudomonas aeruginosa [5]) [mm] | zone of inhibition at 100 µM (Escherichia coli [6]) [mm] | MIC (Bacillus subtilis [7]) [µM] | zone of inhibition at 100 µM (Bacillus subtilis [8]) [mm] | zone of inhibition at 100 µM (Staphylococcus aureus [9]) [mm] | MIC (Mycolicibacterium vaccae [10]) [µM] | MIC (Pseudomonas aeruginosa [11]) [µM] | MIC (Staphylococcus aureus [12]) [µM] | zone of inhibition at 100 µM (Mycolicibacterium vaccae [13]) [mm] | zone of inhibition at 100 µM (Acinetobacter baumannii [14]) [mm] | zone of inhibition at 100 µM (Escherichia coli [15]) [mm] | zone of inhibition at 100 µM (Pseudomonas aeruginosa [16]) [mm] | MIC (Acinetobacter baumannii [17]) [µM] | MIC (Micrococcus luteus [18]) [µM] | MIC (Escherichia coli [19]) [µM] | Retention_time [25] [min] | other results
1 | CC1=CC(=O)C(C(C)(C)CC(=O)O)=C(C)C1=O | > 100 | > 100 | 0 | 0 | 0 | 0 | 50 (≈ 11.8 µg/mL) | 0 | 0 | 80 (≈ 18.9 µg/mL) | > 100 | > 100 | 0 | 0 | 0 | 0 | > 100 | 50 (≈ 11.8 µg/mL) | > 100 | – | –
2 | CC1=C(N)C(=O)C(C(C)(C)CC(=O)O)=C(C)C1=O | – | – | 0 | 0 | 0 | 0 | – | 0 | 0 | – | – | – | 0 | 0 | 0 | 0 | – | – | – | – | –
3 | CC1=CC(=O)C(C(C)(C)CC(=O)N2CCN(c3cc4c(cc3F)c(=O)c(C(=O)O)cn4C3CC3)CC2)=C(C)C1=O | 12.5 (≈ 6.87 µg/mL) | 1.25 (≈ 0.687 µg/mL) | 27 | 28 | 41 | 32 | < 0.05 | 39 | 33 | 0.5 (≈ 0.275 µg/mL) | 2.5 (≈ 1.37 µg/mL) | < 0.05 | 32 | 26 | 21 | 35 | 0.39 (≈ 0.214 µg/mL) | 0.2 (≈ 0.11 µg/mL) | 6.25 (≈ 3.43 µg/mL) | – | zone of inhibition at 100 µM (Pseudomonas aeruginosa [20]): 42 mm; zone of inhibition at 100 µM (Mycolicibacterium vaccae [21]): 42 mm; zone of inhibition at 100 µM (Acinetobacter baumannii [22]): 32 mm; zone of inhibition at 100 µM (Escherichia coli [23]): 40 mm; zone of inhibition at 100 µM (Escherichia coli [24]): 29 mm
4 | c1ccc(N2CCNCC2)cc1 [PHENYLPIPERAZINE] | – | – | – | – | – | – | – | – | – | – | – | – | – | – | – | – | – | – | – | 8.5 | –
5 | COC(=O)CSc1c(C)c(O)c(C)c2c1OC(=O)CC2(C)C | – | – | – | – | – | – | – | – | – | – | – | – | – | – | – | – | – | – | – | 9.2 | –
